Measured values published in ChEMBL document CHEMBL4017549, “Structural Basis of Inhibition of ERα-Coactivator Interaction by High-Affinity N-Terminus Isoaspartic Acid Tethered Helical Peptides” (J Med Chem, 2017).
Active and inactive are the calls of the source. The rule behind the calls is not given here.

Legend:
[1] = target: T1, Estrogen receptor (Homo sapiens) (UniProt P03372); assay: (§1) Inhibition of recombinant human GFP-fused ERalpha LBD (301 to 553 residues) expressed in human […] cells assessed as downregulation of 17beta-estradiol-induced transcription at 5 uM preincubated for 4 hrs followed by E2 addition measured after 20 hrs by dual luciferase reporter gene assay; format: cell-based
T1 sequence (whole entry): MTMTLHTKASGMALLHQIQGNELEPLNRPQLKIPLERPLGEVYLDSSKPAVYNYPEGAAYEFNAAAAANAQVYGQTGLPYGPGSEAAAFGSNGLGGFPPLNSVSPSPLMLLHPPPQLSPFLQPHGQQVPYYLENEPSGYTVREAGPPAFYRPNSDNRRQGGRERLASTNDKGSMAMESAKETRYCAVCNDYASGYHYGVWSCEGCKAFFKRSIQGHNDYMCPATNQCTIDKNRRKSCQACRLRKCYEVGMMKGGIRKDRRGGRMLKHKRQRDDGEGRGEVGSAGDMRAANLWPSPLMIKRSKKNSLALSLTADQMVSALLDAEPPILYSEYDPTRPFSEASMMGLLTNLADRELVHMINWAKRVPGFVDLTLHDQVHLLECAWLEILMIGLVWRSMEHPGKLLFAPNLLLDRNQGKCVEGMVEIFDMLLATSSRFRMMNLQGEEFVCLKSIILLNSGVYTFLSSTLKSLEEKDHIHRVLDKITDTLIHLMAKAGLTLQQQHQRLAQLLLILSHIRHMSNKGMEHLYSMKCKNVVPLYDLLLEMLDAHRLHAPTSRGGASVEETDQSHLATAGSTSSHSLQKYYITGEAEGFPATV
In short: (§2)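 U2OS cells in phenol red-free DMEM with 10% charcoal-stripped FBS, transfected 4 h with pEGFP-C1-ERα, 3XERE firefly luciferase reporter and pRL-TK Renilla plasmids. Peptides for 4 h, then 10 nM E2 or DMSO for 20 h. Lysates read by dual-luciferase; firefly normalized to Renilla, then to DMSO-treated control. SEM from more than two independent experiments.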

[2] = target: T1, Estrogen receptor (Homo sapiens); assay: as §1, with “20 hrs in presence of tamoxifen by dual” for “20 hrs by dual”; format: cell-based; in short: as §2
MCF7 [3] = assay: Cytotoxicity against human MCF7 cells assessed as reduction in cell viability at 5 uM after 24 hrs by MTT assay relative to control; format: cell-based; settings: mcf7, 24 h
MCF7 [4] = assay: Cytotoxicity against human MCF7 cells assessed as cell viability at 20 uM after 24 hrs by MTT assay; format: functional; settings: MCF7, 24 h, read-out: Activity
MDA-MB-231 = assay: Cytotoxicity against human MDA-MB-231 cells assessed as reduction in cell viability up to 40 uM after 24 hrs by MTT assay; format: functional, cell-based
In short: (§3)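 MTT read-out. 5000−10000 cells/well seeded overnight in their own medium: MCF7 and MCF10A in DMEM with phenol red, 10% FBS, 37 °C, 5% CO2; T47D in RPMI1640 with insulin and 10% FBS; MDA-MB-231 in L-15, 10% FBS, no CO2. Serial peptide dilutions or DMSO for 20 h at 37 °C, then MTT 4 h more; formazan in DMSO, A570.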

MCF7 [5] = assay: Cytotoxicity against human MCF7 cells assessed as reduction in cell viability at 1 uM after 24 hrs by MTT assay relative to control; format: cell-based; settings: mcf7, 24 h
[6] = target: T1, Estrogen receptor (Homo sapiens); assay: Inhibition of ERalpha in human MCF7 cells assessed as downregulation of 17beta-estradiol-mediated pS2 mRNA expression at 5 uM preincubated for 4 hrs followed by 17beta-estradiol addition measured after 16 hrs by quantitative RT-PCR analysis; format: cell-based
In short: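 MCF-7 cells hormone-depleted 72 h in phenol red-free DMEM with 5% charcoal-treated serum, given peptides or DMSO for 4 h, then 100 nM 17β-estradiol or DMSO for 16 h. pS2 mRNA measured by quantitative RT-PCR, normalized to β-actin. Three independent experiments, mean ± SEM.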

MCF7 [7] = assay: Cytotoxicity against human MCF7 cells assessed as reduction in cell viability after 24 hrs by MTT assay; format: functional, cell-based; in short: as §3
MCF-10A = assay: Cytotoxicity against human MCF10A cells assessed as reduction in cell viability up to 40 uM after 24 hrs by MTT assay; format: cell-based; in short: as §3
T47D = assay: Cytotoxicity against human T47D cells assessed as reduction in cell viability up to 40 uM after 24 hrs by MTT assay; format: functional, cell-based; in short: as §3
MCF7 [8] = assay: Cytotoxicity against human MCF7 cells assessed as cell viability up to 100 uM after 24 hrs by MTT assay; format: functional, cell-based; in short: as §3

Row | inhibition [1] | inhibition [2] | inhibition [6] | SMILES | Activity (MCF7 [3]) [%] | viability at 20 µM (MCF7 [4]) [%] | Activity (MDA-MB-231) | Activity (MCF7 [5]) [%] | Activity (MCF7 [7]) | IC50 (MCF7 [7]; MCF7, 24 h) [µM] | Activity (MCF-10A) | Activity (T47D) | Activity (MCF7 [8])
1 | Active | Active | Active | CC[C@H](C)[C@@H]1NC(=O)C[C@H](NC(=O)[C@H](CCCNC(=N)N)NC(=O)CCNC(=O)[C@H](Cc2c[nH]c3ccccc23)NC(C)=O)C(=O)NCC(C(=O)N[C@@H](CCCNC(=N)N)C(=O)NC(CC(C)(C)C)C(=O)NC(CC(C)(C)C)C(=O)N[C@@H](CCC(N)=O)C(N)=O)NC(=O)C(CC(C)(C)C)NC1=O (some centres undefined) | < 20 | 14 | inactive | < 20 | Dose-dependent effect | 12 | Non-Toxic | Active | 
2 |  |  |  | CC/C(=C(\c1ccccc1)c1ccc(OCCN(C)C)cc1)c1ccccc1 [TAMOXIFEN] | < 20 |  |  | < 20 |  |  |  |  | Active
